Converted amounts (≈) assume the structure as drawn.
What was measured:
Staphylococcus aureus [1] = assay: Antimicrobial activity against Staphylococcus aureus ATCC 29213 after 18 to 24 hrs by alamar blue assay
Staphylococcus aureus [2] = assay: Antimicrobial activity against methicillin-resistant Staphylococcus aureus ATCC 33592 after 18 to 24 hrs by alamar blue assay; assay type: functional; conditions: Staphylococcus aureus, ATCC 33592; read-out: MIC
In short: (§1)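 Broth microdilution per NCCLS standard, Mueller-Hinton broth, 8-point twofold dilutions; exponentially growing cells at 5 10^5 cells/ml with compound, 18–24 h at 37 C; 20% Alamar blue added, fluorescence read; MIC90 taken as lowest concentration preventing at least 90% growth.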

Acinetobacter baumannii = assay: Antimicrobial activity against Acinetobacter baumannii ATCC 49139 after 18 to 24 hrs by alamar blue assay; assay type: functional; conditions: Acinetobacter baumannii, ATCC 49139; read-out: MIC
In short: (§2)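 Broth microdilution per NCCLS in Mueller-Hinton broth, 8-point twofold dilutions, 384-well format. Exponential-phase cells at 5 × 10^5 cells/ml incubated with compound 18–24 h at 37 °C, then 20% Alamar blue added and fluorescence read. MIC90 taken as the lowest concentration preventing at least 90% bacterial growth.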

Pseudomonas aeruginosa = assay: Antimicrobial activity against Pseudomonas aeruginosa ATCC 25619 after 18 to 24 hrs by alamar blue assay; assay type: functional; conditions: Pseudomonas aeruginosa, ATCC 25619; read-out: MIC
In short: as §2

Escherichia coli = assay: Antimicrobial activity against Escherichia coli ATCC […] after 18 to 24 hrs by alamar blue assay; assay type: functional; conditions: Escherichia coli; read-out: MIC
In short: as §2

Serratia marcescens = assay: Antimicrobial activity against Serratia marcescens ATCC 14756 after 18 to 24 hrs by alamar blue assay; assay type: functional; conditions: Serratia marcescens, ATCC 14756; read-out: MIC
In short: as §2

Staphylococcus aureus [3] = assay: Antimicrobial activity against oxacillin- and methicillin-resistant Staphylococcus aureus isolate Sa-OXA-R2 after 18 to 24 hrs by alamar blue assay; assay type: functional
In short: as §1

Bacillus subtilis = assay: Antimicrobial activity against Bacillus subtilis ATCC 23857 after 18 to 24 hrs by alamar blue assay; assay type: functional
In short: as §2

[4] = system: Mycolicibacterium smegmatis; assay: Antimicrobial activity against Mycobacterium smegmatis BCRC 11565 after 18 to 24 hrs by alamar blue assay; assay type: functional; conditions: Mycolicibacterium smegmatis, BCRC 11565; read-out: MIC
In short: as §2

Staphylococcus aureus [5] = assay: Antimicrobial activity against methicillin-resistant Staphylococcus aureus isolate NTUH4722 after 18 to 24 hrs by alamar blue assay; assay type: functional
In short: as §1

[6] = system: Stenotrophomonas maltophilia; assay: Antimicrobial activity against Stenotrophomonas maltophilia ATCC 13637 after 18 to 24 hrs by alamar blue assay; assay type: functional; conditions: Stenotrophomonas maltophilia, ATCC 13637; read-out: MIC
In short: as §2

| SMILES | MIC (Staphylococcus aureus [1]) | MIC (Staphylococcus aureus [2]) | MIC (Acinetobacter baumannii) | MIC (Pseudomonas aeruginosa) | MIC (Escherichia coli) | MIC (Serratia marcescens) | MIC (Staphylococcus aureus [3]) | MIC (Bacillus subtilis) | MIC [4] | MIC (Staphylococcus aureus [5]) | MIC [6] |
| --- | --- | --- | --- | --- | --- | --- | --- | --- | --- | --- | --- |
| O=C(Nc1nnc(-c2ccc(F)cc2)o1)c1cccc(Br)c1 | 2 µg/mL (≈ 5.52 µM) | 0.5 µg/mL (≈ 1.38 µM) | > 256 µg/mL | > 256 µg/mL | > 256 µg/mL | > 256 µg/mL | 1 µg/mL (≈ 2.76 µM) | 0.5 µg/mL (≈ 1.38 µM) | 0.5 µg/mL (≈ 1.38 µM) | 1 µg/mL (≈ 2.76 µM) | > 256 µg/mL |
| CCc1c(C)nc(N2NC(C)=CC2NC(=O)c2ccccc2I)nc1O (stereo not drawn) | 0.5 µg/mL (≈ 1.07 µM) | 1 µg/mL (≈ 2.15 µM) | > 256 µg/mL | > 256 µg/mL | > 256 µg/mL | > 256 µg/mL | 0.5 µg/mL (≈ 1.07 µM) | 0.25 µg/mL (≈ 0.537 µM) | 0.25 µg/mL (≈ 0.537 µM) | 0.5 µg/mL (≈ 1.07 µM) | > 256 µg/mL |
| O=C(Nc1cc(Cl)c(Cl)c(Cl)c1)c1cc(Br)cc(Br)c1O | ≤ 0.03 µg/mL | 0.06 µg/mL (≈ 0.126 µM) | 16 µg/mL (≈ 33.7 µM) | 16 µg/mL (≈ 33.7 µM) | 8 µg/mL (≈ 16.9 µM) | 16 µg/mL (≈ 33.7 µM) | ≤ 0.03 µg/mL | < 0.03 µg/mL | 0.5 µg/mL (≈ 1.05 µM) | ≤ 0.03 µg/mL | 16 µg/mL (≈ 33.7 µM) |
| CCc1ccccc1NS(=O)(=O)c1ccc2c(c1)NC(C)CC(=O)S2 (stereo not drawn) | 2 µg/mL (≈ 5.31 µM) | 8 µg/mL (≈ 21.2 µM) | > 256 µg/mL | > 256 µg/mL | > 256 µg/mL | > 256 µg/mL | > 64 µg/mL | < 0.03 µg/mL | > 64 µg/mL | 4 µg/mL (≈ 10.6 µM) | > 256 µg/mL |
| O=C(Nc1ccc(-c2nc3ccccc3[nH]2)cc1)c1ccc([N+](=O)[O-])o1 | 0.125 µg/mL (≈ 0.359 µM) | 0.25 µg/mL (≈ 0.718 µM) | 12 µg/mL (≈ 34.5 µM) | 128 µg/mL (≈ 367 µM) | 256 µg/mL (≈ 735 µM) | 32 µg/mL (≈ 91.9 µM) | 4 µg/mL (≈ 11.5 µM) | 0.06 µg/mL (≈ 0.172 µM) | 0.5 µg/mL (≈ 1.44 µM) | 8 µg/mL (≈ 23 µM) | 32 µg/mL (≈ 91.9 µM) |
| CCc1ccccc1NS(=O)(=O)c1ccc2c(c1)NCC(C)C(=O)S2 (stereo not drawn) | 2 µg/mL (≈ 5.31 µM) | 2 µg/mL (≈ 5.31 µM) | > 256 µg/mL | > 256 µg/mL | > 256 µg/mL | > 256 µg/mL | > 64 µg/mL | < 0.03 µg/mL | > 64 µg/mL | 4 µg/mL (≈ 10.6 µM) | > 256 µg/mL |
| CCOc1ccc2nc(NC(=O)c3ccc([N+](=O)[O-])o3)sc2c1 | 2 µg/mL (≈ 6 µM) | 4 µg/mL (≈ 12 µM) | 12 µg/mL (≈ 36 µM) | 128 µg/mL (≈ 384 µM) | 256 µg/mL (≈ 768 µM) | 32 µg/mL (≈ 96 µM) | 16 µg/mL (≈ 48 µM) | 0.06 µg/mL (≈ 0.18 µM) | 0.5 µg/mL (≈ 1.5 µM) | 16 µg/mL (≈ 48 µM) | 32 µg/mL (≈ 96 µM) |
| Cc1cccc(NS(=O)(=O)c2ccc3c(c2)NC(=O)C(C)S3)c1C (stereo not drawn) | 2 µg/mL (≈ 5.52 µM) | 64 µg/mL (≈ 177 µM) | > 256 µg/mL | > 256 µg/mL | > 256 µg/mL | > 256 µg/mL | 16 µg/mL (≈ 44.1 µM) | < 0.03 µg/mL | > 64 µg/mL | 16 µg/mL (≈ 44.1 µM) | > 256 µg/mL |
| O=C(Nc1nnc(-c2cccc(Br)c2)o1)c1ccc(F)cc1 | 3 µg/mL (≈ 8.28 µM) | 1.5 µg/mL (≈ 4.14 µM) | > 256 µg/mL | > 256 µg/mL | > 256 µg/mL | > 256 µg/mL | 1.5 µg/mL (≈ 4.14 µM) | 0.5 µg/mL (≈ 1.38 µM) | 0.5 µg/mL (≈ 1.38 µM) | 1.5 µg/mL (≈ 4.14 µM) | > 256 µg/mL |
| O=c1c2ccccc2nc(/C=C/c2ccc([N+](=O)[O-])o2)n1CCCO | 2 µg/mL (≈ 5.86 µM) | 2 µg/mL (≈ 5.86 µM) | > 256 µg/mL | 2 µg/mL (≈ 5.86 µM) | 16 µg/mL (≈ 46.9 µM) | > 256 µg/mL | 2 µg/mL (≈ 5.86 µM) | < 0.03 µg/mL | 1 µg/mL (≈ 2.93 µM) | 2 µg/mL (≈ 5.86 µM) | > 256 µg/mL |
| CCC(NC(=O)Cc1c(C)c2cc3c(-c4ccc(Cl)cc4)coc3c(C)c2oc1=O)C(=O)O (stereo not drawn) | 2.5 µg/mL (≈ 5.34 µM) | 5 µg/mL (≈ 10.7 µM) | > 256 µg/mL | > 256 µg/mL | > 256 µg/mL | > 256 µg/mL | 2.5 µg/mL (≈ 5.34 µM) | > 64 µg/mL | 1 µg/mL (≈ 2.14 µM) | 2.5 µg/mL (≈ 5.34 µM) | > 256 µg/mL |
| O=C(Nc1nnc(-c2ccc(Cl)cc2)o1)c1cccc(Cl)c1 | 0.5 µg/mL (≈ 1.5 µM) | 0.25 µg/mL (≈ 0.748 µM) | > 256 µg/mL | > 256 µg/mL | > 256 µg/mL | > 256 µg/mL | 0.125 µg/mL (≈ 0.374 µM) | 0.5 µg/mL (≈ 1.5 µM) | 0.5 µg/mL (≈ 1.5 µM) | 0.125 µg/mL (≈ 0.374 µM) | > 256 µg/mL |
| O=C(Nc1nnc(-c2ccc(Cl)cc2)o1)c1cccc(C(F)(F)F)c1 | 1 µg/mL (≈ 2.72 µM) | 0.5 µg/mL (≈ 1.36 µM) | > 256 µg/mL | > 256 µg/mL | > 256 µg/mL | > 256 µg/mL | 0.125 µg/mL (≈ 0.34 µM) | 0.5 µg/mL (≈ 1.36 µM) | 0.5 µg/mL (≈ 1.36 µM) | 0.125 µg/mL (≈ 0.34 µM) | > 256 µg/mL |

From ChEMBL document CHEMBL1629439, “High-throughput identification of antibacterials against methicillin-resistant Staphylococcus aureus (MRSA) and the transglycosylase” (Bioorg Med Chem, 2010)
